Assay outcomes as filed in PubChem BioAssay.
Xi reactivation: reactivates the inactive X chromosome in mouse fibroblasts; XiGFP mouse fibroblasts, % GFP-positive cells imaging, 3 d; cells co-treated with 5-aza-dC sensitizer; scaled so ellipticine positive control = 100%; activation, % at 7.58 µM; actives 0.055% (n = 360,000); AID 743238;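 active = mean normalized replicate activation at least 10% and every replicate at or above 10%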;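 note: 0% = median of on-plate neutral control wells and 100% = ellipticine 6 µM median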
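System: 68-5-11 XiGFP fibroblast line | Buffer or medium: DMEM containing 5-aza-dC | Compound: Single point | Times: Compounds 3 days, fix/stain 15 min at room temperature | Benchmarks: Positive control ellipticine, 6 µM final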
CFTR F508del cor: correctors of CFTR F508del function in bronchial epithelial cells; actives 0.36% (n = 350,000); activity (quench increase), % at 7.58 µM; AID 720511; CFBE cells, YFP halide quenching; stimulated with forskolin plus potentiator P3; % fluorescence drop versus neutral controls;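 active = mean added fluorescence quench of at least 8% versus neutral control, with both replicates also reaching 8%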;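 note: cells transiently co-express mutant CFTR-F508del with the halide-sensitive YFP; corrector assay measuring rescue of mutant channel to the surface after 24 h compound exposure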
Cneo AK release: Cryptococcus neoformans lysis via adenylate kinase release. actives 0.2% (n = 360,000). C. neoformans lysis, adenylate kinase release luminescence, 4 h; normalised: neutral wells 0, clomiphene wells 100. lysis activity, % at 15 µM;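 active = mean lysis activity across replicates of at least 80%, whatever share of replicates individually reach that level; inactive = mean lysis activity below 80%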
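Signal: Adenylate kinase release luminescence | Assay system: Log-phase Cryptococcus neoformans yeast cells | Input: Cells at 5 × 10^6 per mL | Buffer or medium: Fresh YPD growth medium | Compound: Single dose | Schedule: Static 4 h at 37 °C with compound, 1 h detection | Controls: Clomiphene | Read-out: Luminescence rise reflecting yeast cell lysis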
FN deposit inh: fibronectin deposition inhibition | actives 0.086% (n = 350,000) | AID 743247 | AH1F fibroblasts, Alexa488-fibronectin deposition fluorescence, overnight | inhibition, % at 12.6 µM;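 active = mean inhibition across replicates of 30% or more, regardless of how many single replicates reach that level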;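 note: positive control wells lacked labelled fibronectin entirely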
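Material: AH1F fibroblast monolayer depositing Alexa488-labelled fibronectin into matrix / Amount: 10000 AH1F cells per well / Signal: fluorescence 485/525 nm / Medium: DMEM, 2% serum / Compound: single dose, pinned / Incubation: 1 h cell adhesion before compound, then overnight fibronectin incubation / Reagent: Alexa488-FN, 24 nM final / Read-out: inhibition of fibronectin deposition signal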
DENV2 CPE rescue: protects cells from dengue virus 2 cytopathic effect; actives 1.7% (n = 350,000); DENV2-infected cells, cytopathic effect rescue, plate reader; AID 651640; CPE inhibition, % at 9.99 µM; in the data active = CPE inhibition above about 20%, passing the limit was not always enough; tested in BHK-21 cells;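 note: 0% = median of neutral control wells and 100% = median of positive control wells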
PGC1a acetyl inh: lowers PGC1a acetylation signal in U2OS cells. AlphaScreen anti-acetyl-lysine; with virally co-expressed GCN5 acetyltransferase. inhibition, % at 15.6 µM. actives 0.17% (n = 350,000);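 active = every replicate shows inhibition of at least 40%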;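 note: 0% = neutral control wells and 100% = positive control wells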
The depositor's hits bear a star. The list is not random: actives were taken first. Their share in the collection is about 1.9%.

COc1ccc(OC)c(CNS(=O)(=O)c2cc(-c3cc(C)no3)ccc2OC)c1 was read as Xi reactivation 0, CFTR F508del cor 0, Cneo AK release -1, FN deposit inh -6, DENV2 CPE rescue 1 and PGC1a acetyl inh 51*.
`Cc1noc(C)c1S(=O)(=O)Nc1ccc2c(c1)C(=O)N([C@H](C)CO)C[C@H](C)[C@H](CN(C)S(=O)(=O)c1cn(C)cn1)OCCCC[C@H](C)O2` gave Xi reactivation 0, CFTR F508del cor -4, Cneo AK release 0, FN deposit inh -8, DENV2 CPE rescue -12 and PGC1a acetyl inh -5.
C=CCN1C(=O)C2C(C(=O)NCc3ccccc3)C3C=CC2(O3)C1C(=O)NC(C)(C)C (configuration not stated) was read as Cneo AK release 1 and PGC1a acetyl inh 11.
`O=S(=O)(c1ccccc1F)N1CC[C@H]2[C@H](CO)Nc3ccc(-c4cccc(F)c4)cc3[C@H]21` gave Xi reactivation 0, CFTR F508del cor 2, Cneo AK release -7, FN deposit inh 34*, DENV2 CPE rescue 29* and PGC1a acetyl inh -9.
For Cn1c(C(=O)c2ccccc2[N+](=O)[O-])nc2ccccc21 the results were Xi reactivation 0, CFTR F508del cor 8.6*, FN deposit inh -1 and DENV2 CPE rescue -2.
Screening c1cncc(CNc2ncnc3ccc(-c4ccoc4)cc23)c1 returned Xi reactivation 0, CFTR F508del cor -1, Cneo AK release 0, FN deposit inh 0, DENV2 CPE rescue inconclusive and PGC1a acetyl inh 55*.
CCCC(=O)Nc1ccc2nn(-c3ccc(OC)cc3)nc2c1 was read as Xi reactivation 0, CFTR F508del cor 0, Cneo AK release -4, FN deposit inh 2, DENV2 CPE rescue 26* and PGC1a acetyl inh -6.
NCCCn1c(C(=O)c2cc(Cl)c(N)c(Cl)c2)c2ccc([N+](=O)[O-])cc2[n+]1[O-] was read as Xi reactivation 0, CFTR F508del cor -7, Cneo AK release 2, FN deposit inh -6, DENV2 CPE rescue 1 and PGC1a acetyl inh 54*.
For C[C@H](NC(=O)[C@H]1[C@H](CO)[C@H]2Cn3c(cccc3=O)[C@@H]1N2Cc1cccnc1)c1ccccc1 the results were Xi reactivation 0, CFTR F508del cor -2, Cneo AK release 45 and DENV2 CPE rescue 81*.
Screening C[C@H](CO)N1C[C@H](C)[C@@H](CN(C)C(=O)Nc2ccc(C(F)(F)F)cc2)Oc2c(NC(=O)Nc3cccc4ccccc34)cccc2C1=O returned Xi reactivation 0.
O=C(CC1CC1)Nc1ccc2c(c1)[C@@H]1C[C@@H](CC(=O)NC3CCCC3)O[C@@H](CO)[C@@H]1O2 was read as Xi reactivation 0, CFTR F508del cor -1, Cneo AK release 4, FN deposit inh -11, DENV2 CPE rescue -6 and PGC1a acetyl inh -8.
COc1ccc(CN(C)C[C@H]2OCCCC[C@H](C)Oc3ccc(NC(=O)CCCN(C)C)cc3C(=O)N([C@H](C)CO)C[C@H]2C)cc1 was read as Xi reactivation 0, CFTR F508del cor 2, Cneo AK release -1, DENV2 CPE rescue 11 and PGC1a acetyl inh 7.
For O=S(=O)(c1cccc2cccnc12)N1CCN(Cc2ccc(OCCO)cc2)CC1 the results were CFTR F508del cor 0, Cneo AK release 7, DENV2 CPE rescue 41* and PGC1a acetyl inh 7.
`C=CCNC(=O)[C@H]1[C@@H]2C(=O)O[C@@H](c3ccccc3)[C@@H](c3ccccc3)N2[C@@H](c2ccc(OCCO)cc2)[C@]12C(=O)N(C(=O)OCCOC)c1ccc(C#Cc3ccc(OC)cc3)cc12` gave CFTR F508del cor -2, Cneo AK release 42, DENV2 CPE rescue 23* and PGC1a acetyl inh 7.
For O=S(=O)(c1ccc(Cl)cc1)c1snnc1-c1ccccc1 the results were Cneo AK release -4 and PGC1a acetyl inh 42*.
Screening COc1ccccc1NC(=O)N[C@@H]1CC[C@H](CCn2cc(-c3ccccc3OC)nn2)O[C@H]1CO returned Xi reactivation 0, CFTR F508del cor 1, Cneo AK release 107*, FN deposit inh -4, DENV2 CPE rescue inconclusive and PGC1a acetyl inh -16.
Screening C[C@H](CO)N1C[C@H](C)[C@@H](CN(C)Cc2ccccc2)Oc2ccc(NC(=O)c3ccncc3)cc2C1=O returned Xi reactivation 0, CFTR F508del cor -2, Cneo AK release -7 and DENV2 CPE rescue 13.
C[C@@H]1CCCCO[C@H](CN(C)Cc2ccc(Cl)c(Cl)c2)[C@H](C)CN([C@@H](C)CO)C(=O)c2cc(NS(=O)(=O)c3ccccc3)ccc2O1 was read as Xi reactivation -1, CFTR F508del cor 3, Cneo AK release -1, DENV2 CPE rescue 32* and PGC1a acetyl inh 2.
Screening Cc1ccc(S(=O)(=O)Nc2ccc3c(c2)CC(=O)N([C@@H](C)CO)C[C@@H](C)[C@@H](CN(C)S(=O)(=O)c2ccc(C)cc2)O3)cc1 returned Xi reactivation 0, CFTR F508del cor 0, Cneo AK release 5, DENV2 CPE rescue -9 and PGC1a acetyl inh -18.
`C[C@@H]1CN([C@H](C)CO)C(=O)c2cc(-c3ccncc3)cnc2O[C@H]1CN(C)C(=O)c1cccc(F)c1` gave Xi reactivation 0, CFTR F508del cor 1, Cneo AK release -4, DENV2 CPE rescue 3 and PGC1a acetyl inh -1.
For O=C(NCC[C@H]1CC[C@@H](NC(=O)C2CC2)[C@H](CO)O1)c1cnccn1 the results were Xi reactivation 0, CFTR F508del cor -3, Cneo AK release -4, FN deposit inh 5, DENV2 CPE rescue -3 and PGC1a acetyl inh 6.
O=C(Cc1ccccn1)NCC[C@@H]1CC[C@H](NS(=O)(=O)c2ccc(Cl)cc2)[C@H](CO)O1 was read as Xi reactivation 0, CFTR F508del cor 2, Cneo AK release 5, FN deposit inh -9, DENV2 CPE rescue 0 and PGC1a acetyl inh 3.
